How the values were obtained:
Homo sapiens [1] = test: Toxicity in healthy human assessed as occurrence of maculopapular rash at 5 mg, po administered as single dose relative to control; type: organism-based; conditions: in vivo
[2] = Cmax in healthy human at 62.5 mg, po administered as single dose coadministered with 100 mg of ritonavir by high-pressure liquid chromatography-tandem mass spectrometry/mass spectrometry method; type: ADME, organism-based; parameters: dose 62.5 mg, route oral; conditions: in vivo
Summary of the method: (§1)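 Healthy male volunteers, fasted overnight, got one oral dose of BILR 355 in PEG solution with 200 ml water. Ritonavir 100 mg was given 10 h before and again with the dose. Plasma was sampled (EDTA) from predose to 144 h and assayed by validated LC-MS/MS. Cmax and Vz/F came from noncompartmental analysis. Vss/F = CL/F·(MRTp.o. − 1/Ka), with Ka from compartmental modelling.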

Homo sapiens [3] = test: Ratio of half life in human at 25 mg, po in presence of 100 mg of ritonavir to half life in human at 25 mg, po; type: ADME, organism-based; conditions: in vivo
[4] = Apparent oral clearance in healthy human at 12.5 mg, po administered as single dose coadministered with 100 mg of ritonavir; type: ADME, organism-based; conditions: in vivo
Summary of the method: (§2)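 Healthy male volunteers, fasted. Ritonavir 100 mg given 10 h before and again together with single oral BILR 355 in PEG solution. EDTA plasma sampled predose to 144 h. LC-MS/MS assay after protein precipitation. Noncompartmental analysis, AUC by linear up/log down trapezoidal rule; Vss = CL/F·(MRTp.o. − 1/Ka).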

[5] = AUC (0 to last) in healthy human at 62.5 mg, po administered as single dose coadministered with 100 mg of ritonavir; type: ADME, organism-based; parameters: dose 62.5 mg, time 0 - last, route oral; conditions: plasma; summary of the method: as §2
[6] = Apparent volume of distribution at steady state in healthy human at 37.5 mg, po administered as single dose coadministered with 100 mg of ritonavir; type: ADME, organism-based; conditions: in vivo, read-out: Vss/F; summary of the method: as §1
[7] = Tmax in healthy human at 62.5 mg, po administered as single dose coadministered with 100 mg of ritonavir; type: ADME, organism-based; conditions: in vivo
Homo sapiens [8] = test: Toxicity in healthy human assessed as occurrence of maculopapular rash at 75 mg, po administered as single dose coadministered with 100 mg of ritonavir; type: organism-based; conditions: in vivo
Homo sapiens [9] = test: Toxicity in healthy human assessed as occurrence of migraine at 100 mg, po administered as single dose relative to control; type: organism-based; conditions: in vivo
Homo sapiens [10] = test: Toxicity in healthy human assessed as occurrence of fatigue at 75 mg, po administered as single dose relative to control; type: organism-based; conditions: in vivo
[11] = Cmax in healthy human at 50 mg, po administered as single dose coadministered with 100 mg of ritonavir by high-pressure liquid chromatography-tandem mass spectrometry/mass spectrometry method; type: ADME, organism-based; parameters: dose 50 mg, route oral; conditions: in vivo; summary of the method: as §1
[12] = Half life in healthy human at 75 mg, po administered as single dose coadministered with 100 mg of ritonavir; type: ADME, organism-based; conditions: in vivo
Homo sapiens [13] = test: Toxicity in healthy human assessed as occurrence of maculopapular rash at 1 mg, po administered as single dose relative to control; type: organism-based; conditions: in vivo
Homo sapiens [14] = test: Toxicity in healthy human assessed as occurrence of frequent bowel movements at 12.5 mg, po administered as single dose relative to control; type: organism-based; conditions: in vivo
Homo sapiens [15] = test: Toxicity in healthy human assessed as occurrence of flatulence at 50 mg, po administered as single dose relative to control; type: organism-based; conditions: in vivo
[16] = Apparent volume of distribution in terminal phase in healthy human at 100 mg, po administered as single dose; type: ADME, organism-based; conditions: in vivo, read-out: Vz/F
Summary of the method: (§3)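 Single fasting oral dose of BILR 355 in PEG solution with 200 ml tap water, given to healthy males. Standard breakfast came 60-90 min after the dose. EDTA plasma was sampled predose to 144 h, stored below −18°C and assayed by LC-MS/MS after protein precipitation. Noncompartmental analysis gave Vz/F. Vss/F = CL/F·(MRTp.o. − 1/Ka), with Ka from compartmental modelling.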

[17] = Apparent volume of distribution in terminal phase in healthy human at 12.5 mg, po administered as single dose coadministered with 100 mg of ritonavir; type: ADME, organism-based; conditions: in vivo, read-out: Vz/F; summary of the method: as §1
[18] = Half life in healthy human at 87.5 mg, po administered as single dose coadministered with 100 mg of ritonavir; type: ADME, organism-based; conditions: in vivo
Homo sapiens [19] = test: Toxicity in healthy human assessed as occurrence of abdominal pain at 75 mg, po administered as single dose relative to control; type: organism-based, Abdomen; conditions: in vivo
Homo sapiens [20] = test: Toxicity in healthy human assessed as occurrence of palpitations at 1 mg, po administered as single dose relative to control; type: organism-based; conditions: in vivo
Homo sapiens [21] = test: Toxicity in healthy human assessed as occurrence of maculopapular rash at 100 mg, po administered as single dose relative to control; type: organism-based; conditions: in vivo
[22] = Mean residence time in healthy human at 50 mg, po administered as single dose coadministered with 100 mg of ritonavir; type: ADME, organism-based; conditions: in vivo
Homo sapiens [23] = test: Toxicity in healthy human assessed as occurrence of palpitations at 50 mg, po administered as single dose relative to control; type: organism-based; conditions: in vivo
Homo sapiens [24] = test: Toxicity in healthy human assessed as occurrence of fatigue at 5 mg, po administered as single dose relative to control; type: organism-based; conditions: in vivo
[25] = Apparent volume of distribution in terminal phase in healthy human at 62.5 mg, po administered as single dose coadministered with 100 mg of ritonavir; type: ADME, organism-based; conditions: in vivo, read-out: Vz/F; summary of the method: as §1
Homo sapiens [26] = test: Toxicity in healthy human assessed as occurrence of abdominal pain at 25 mg, po administered as single dose relative to control; type: organism-based, Abdomen; conditions: in vivo
[27] = Apparent volume of distribution in terminal phase in healthy human at 75 mg, po administered as single dose; type: ADME, organism-based; conditions: in vivo, read-out: Vz/F; summary of the method: as §3
[28] = AUC (0 to infinity) in high fat fed healthy human at 50 mg, po administered as single dose coadministered with 100 mg of ritonavir; type: ADME, organism-based; parameters: dose 50 mg, time infinity, route oral; conditions: plasma
Summary of the method: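 Fed cohort of 6 healthy men given an FDA-type high-fat breakfast (about 150, 250 and 500 to 600 cal from protein, carbohydrate and fat) 30 min before dosing. Ritonavir 100 mg given 10 h earlier and again with the single oral dose in PEG solution. Plasma sampled to 144 h, LC-MS/MS, noncompartmental analysis.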

[29] = Apparent volume of distribution at steady state in healthy human at 50 mg, po administered as single dose; type: ADME, organism-based; conditions: in vivo, read-out: Vss/F; summary of the method: as §3
Homo sapiens [30] = test: Toxicity in healthy human assessed as occurrence of flatulence at 12.5 mg, po administered as single dose relative to control; type: organism-based; conditions: in vivo
Homo sapiens [31] = test: Toxicity in healthy human assessed as occurrence of nausea at 25 mg, po administered as single dose relative to control; type: organism-based; conditions: in vivo
[32] = Renal clearance in healthy human at 100 mg, po administered as single dose by high-pressure liquid chromatography-tandem mass spectrometry/mass spectrometry method; type: ADME, organism-based, Kidney; conditions: in vivo, read-out: CL_renal (converted)
Homo sapiens [33] = test: Ratio of AUC (0 to infinity) in human at 75 mg, po in presence of 100 mg of ritonavir to AUC (0 to infinity) in human at 75 mg, po; type: ADME, organism-based; conditions: in vivo
Homo sapiens [34] = test: Toxicity in healthy human assessed as occurrence of constipation at 50 mg, po administered as single dose relative to control; type: organism-based; conditions: in vivo
[35] = Tmax in healthy human at 50 mg, po administered as single dose coadministered with 100 mg of ritonavir; type: ADME, organism-based; conditions: in vivo
Homo sapiens [36] = test: Toxicity in healthy human assessed as occurrence of frequent bowel movements at 50 mg, po administered as single dose relative to control; type: organism-based; conditions: in vivo

Structure (SMILES): CCN1c2ncc(CCOc3cc[n+]([O-])c4ccccc34)cc2C(=O)N(C)c2cccnc21 [BILR 355]
- Activity (Homo sapiens [1]): 0%
- Cmax [2]: 653 ng/mL
- Ratio (Homo sapiens [3]): 3.3
- CL/F [4]: 112 mL/min
- AUC(0-t) [5]: 7480 ng·h/mL
- Vd/F [6]: 105 L
- Tmax [7]: 42 min
- Activity (Homo sapiens [8]): 0%
- Activity (Homo sapiens [9]): 0%
- Activity (Homo sapiens [10]): 16.7%
- Cmax [11]: 468 ng/mL
- half-life [12]: 714 min
- Activity (Homo sapiens [13]): 0%
- Activity (Homo sapiens [14]): 0%
- Activity (Homo sapiens [15]): 0%
- Vd/F [16]: 213 L
- Vd/F [17]: 149 L
- half-life [18]: 577 min
- Activity (Homo sapiens [19]): 16.7%
- Activity (Homo sapiens [20]): 0%
- Activity (Homo sapiens [21]): 0%
- MRT [22]: 16.7 h
- Activity (Homo sapiens [23]): 0%
- Activity (Homo sapiens [24]): 0%
- Vd/F [25]: 118 L
- Activity (Homo sapiens [26]): 16.7%
- Vd/F [27]: 832 L
- AUC(0-inf) [28]: 8300 ng·h/mL
- Vd/F [29]: 390 L
- Activity (Homo sapiens [30]): 0%
- Activity (Homo sapiens [31]): 0%
- CL renal [32]: 9.85 mL/min
- Ratio (Homo sapiens [33]): 15
- Activity (Homo sapiens [34]): 0%
- Tmax [35]: 57.5 min
- Activity (Homo sapiens [36]): 0%

— ChEMBL document CHEMBL1629563, “Pharmacokinetic and safety evaluation of BILR 355, a second-generation nonnucleoside reverse transcriptase inhibitor, in healthy volunteers” (Antimicrob Agents Chemother, 2008)
